# High-throughput results deposited in PubChem BioAssay by several laboratories.
# A selection: hits, their analogues and other compounds. The true share with any hit is near 1.4%.
# Myeloid diff 2 – promotes myeloid progenitor differentiation | ER-HoxA9 myeloid progenitors, lysozyme-GFP differentiation, flow cytometry | calls only at 10 µM | hit rate 1% among 360,000;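 active means normalized GFP-positive differentiation at or above the plate's own cutoff, the solvent-only control mean plus 3 SD; inconclusive means no clear call, values can overlap the other calls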;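 further: cells exposed to compound for four days before flow analysis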
# T cell HTS – T cell immune modulation candidate; hit rate 0.068% among 330,000; response (vesicle binding), % at 7 µM; 2C CD8+ T cell-vesicle binding, flow cytometry; hits give low values;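 active means response, share of CD8 T cells binding vesicles, and their 90th percentile fluorescence all below set limits, cut at about 80% in these data, passing the limit was not always enough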;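 further: values below 100% mean blocked vesicle binding to the CD8+ T cells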
#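 Assay system – 2C mouse CD8+ T cells · Also added – QL9-loaded Drosophila micro-vesicles · Timing – Cell–vesicle co-incubation 1.5 h at 37 °C, staining 20 min on ice · Signal – flow cytometry of vesicle-bound cells · Measure – percent CD8+ FL2 mean versus row control · Controls – Peptide-free naked vesicles (low) and QL9 vesicles with 0.7% DMSO vehicle (high)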
# CASP6 VEID inh – blocks human caspase-6 cleavage activity | P55212 | purified caspase-6, Z-VEID-R110 cleavage fluorescence | inhibition, % at 12.5 µM | hit rate 0.53% among 350,000;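 active means mean inhibition across replicates at least about 35%, with every replicate also reaching that limit, limit read from the data; inconclusive means only one of the two criteria met; inactive means neither criterion met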;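 further: 0% = median of neutral control wells and 100% = no fluorescence left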
# Target sequence (P55212 24-179 limits assumed): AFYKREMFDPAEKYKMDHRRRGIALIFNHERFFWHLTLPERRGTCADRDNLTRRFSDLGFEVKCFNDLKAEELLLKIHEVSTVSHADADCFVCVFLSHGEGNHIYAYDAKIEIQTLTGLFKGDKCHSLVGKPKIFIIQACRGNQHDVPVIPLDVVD
# Target sequence (P55212 194-293 limits assumed): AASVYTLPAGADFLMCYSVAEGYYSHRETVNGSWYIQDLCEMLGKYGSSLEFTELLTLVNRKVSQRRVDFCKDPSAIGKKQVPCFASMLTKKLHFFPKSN
# Vif imaging – inhibitors of HIV Vif. HEK293T cells, Vif self-association by quenched fluorescence, imaging, 24 h. inhibition, % at 7.49 µM. hit rate 0.35% among 340,000. AID 602346; in the data active means inhibition above about 50%, passing the limit was not always enough; inconclusive means no clear call, values can overlap the other calls; inactive means below about 31%
# Myeloid diff – compounds promoting myeloid differentiation. ER-HoxA9 myeloid progenitors, GFP/Mac1 double-positive flow. calls only. AID 651706. shares compounds with Myeloid diff 2. hit rate 2% among 2,300;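 active means share of green or green-and-red cells above 9 and 9% in run 1 or 4 and 3% in run 2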
# GFP autofluor – counter-screen for myeloid differentiation promoters: compound fluorescence; shares compounds with Myeloid diff 2; ER-HoxA9 myeloid progenitors, no estrogen, GFP autofluorescence flow cytometry; vehicle wells 0%, positive control 100%; fluorescence response, % (concentration not given with the values); hit rate 7.4% among 2,300; AID 651707;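 active means over 5% cells positive for green fluorescent reporter, or over 2% positive for both it and APC stain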;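 further: range taken on the double positive population between DMSO and positive control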
# Starred values were filed as active, the others as inactive; i = inactive; ? = inconclusive; / = not tested or not shown; + = active, no number.
SMILES,Myeloid diff 2,T cell HTS,CASP6 VEID inh,Vif imaging,Myeloid diff,GFP autofluor
CN(C)C(CNC(=O)c1ccc(C(=O)c2ccccc2)cc1)c1ccccc1 (centres undefined),i,238.9,2.6,-8.1,/,/
O=C(NC1CC1)c1cccc(NC(=O)c2cnn(-c3ccccc3)n2)c1,+,560.3,-4.1,-0.7,i,4.5
C[C@H](CO)N1C[C@H](C)[C@@H](CN(C)Cc2ccccc2)Oc2ccc(NC(=O)Cc3cn(C)c4ccccc34)cc2CC1=O,/,/,-0.5,/,/,/
CN(C)S(=O)(=O)c1cccc(NC(=O)c2cccc(S(=O)(=O)N3CCCCCC3)c2)c1,+,/,-0.7,-2.3,i,0.5
CCOc1cc(S(=O)(=O)Nc2ccc(Cl)cn2)ccc1F,+,231.3,/,-0.3,i,0.3
CCOc1ccc(CCN2C(=O)C(=O)N([C@@H](Cc3ccccc3)CN3CCC[C@H]3CN3C(=O)C(=O)NC[C@@H]3CC(C)C)C[C@@H]2Cc2ccc(O)cc2)cc1,i,/,0.7,/,i,0.3
O=[N+]([O-])c1ccccc1/C=C/CN1CCCCC1,i,/,/,8.4,i,0.0
Cn1c(Cc2ccccc2)nnc1SCC(=O)Nc1ccccc1N1CCOCC1,i,201.7,/,25.9,i,0.2
Cc1cc(C)c2cc3c(N)c(C(=O)Nc4c(C)[nH]c(=O)[nH]c4=O)sc3nc2c1,+,258.3,/,6.5,i,4.5
CCn1c(CNC(=O)COc2ccc(C(C)C)cc2)nnc1SCC(=O)Nc1ccc(F)cc1,i,111.4,/,-3.0,i,0.0
CC(=O)Nc1ccc(NC(=O)C(C)O/N=C/c2cccc([N+](=O)[O-])c2)cc1 (centres undefined),i,323.4,/,-10.9,i,0.0
Cc1ccc(S(=O)(=O)Nc2ccc(-c3nnc(SCC#N)n3C)cc2)cc1,+,292.0,/,10.1,i,0.0
O=C(NC1CCCC1)c1cnc2n(c1=O)CCS2,i,212.1,/,-4.9,i,0.3
CCC(C)Nc1nc2c(c(=O)[nH]c(=O)n2C)n1CCC(C)C (centres undefined),+,408.0,/,2.8,i,0.8
N#C/C(=C\c1ccc(/C=C(/C#N)c2nn(CCO)c(N)c2C#N)cc1)c1nn(CCO)c(N)c1C#N,i,105.2,/,-4.8,i,1.2
CO[C@@H]1CN(C)C(=O)c2ccc(NS(C)(=O)=O)cc2OC[C@@H](C)NC[C@H]1C,/,/,-0.8,/,/,/
O=C(Cn1c(=O)n(Cc2ccco2)c(=O)c2cc(Cl)ccc21)NCC1CCCO1 (centres undefined),+,250.3,/,6.8,i,0.5
CN(C)CC(=O)N[C@H]1CC[C@H](CC(=O)NCc2ccc(Cl)cc2)O[C@H]1CO,/,/,-1.1,/,/,/
O=C(C[C@H]1C[C@@H]2c3cc(NC(=O)Nc4ccccc4)ccc3O[C@@H]2[C@@H](CO)O1)NC1CCCCC1,/,/,-0.9,/,/,/
CCOC(=O)Cc1csc(NC(=O)CCC(=O)O)n1,i,631.6,-1.3,-3.0,/,/
CCNC(=S)N(CCc1c(C)[nH]c2ccccc12)Cc1cc(OC)c(OC)c(OC)c1,i,911.4,2.9,-21.1,i,0.0
CC(Sc1nc2ccccc2c(=O)n1C)C(=O)NC1CCCCC1C (centres undefined),i,654.1,/,-14.8,/,/
CC1=NN(C(C#N)c2ccc(F)cc2)C(C)(C)C1 (centres undefined),+,174.3,-3.1,11.2,i,0.3
CC1CCCCC1NC(=O)CCCn1c(=S)[nH]c2ccsc2c1=O (centres undefined),i,370.3,1.9,2.0,/,/
O=C(C[C@H]1CC[C@H](NS(=O)(=O)c2ccccc2)[C@H](CO)O1)N1CCN(c2ccccc2)CC1,/,/,-1.2,/,/,/
SMILES,Myeloid diff 2,T cell HTS,CASP6 VEID inh,Vif imaging,Myeloid diff,GFP autofluor
O=C(C[C@H]1CC[C@H](NC(=O)c2ccncc2)[C@@H](CO)O1)NCC1CC1,/,/,-3.9,/,/,/
C[C@@H]1CCCCO[C@@H](CN(C)S(C)(=O)=O)[C@H](C)CN([C@@H](C)CO)C(=O)c2cc(NS(=O)(=O)c3cn(C)cn3)ccc2O1,/,/,-0.2,/,/,/
COc1cccc(CN(CC(=O)NC2CCCC2)C(=O)CCC(=O)Nc2cc(C)on2)c1,i,452.8,/,0.7,/,/
CCOC(=O)c1ccccc1NC(=O)Cn1cnc2c(cnn2-c2ccccc2)c1=O,i,556.5,/,2.1,i,0.3
O=C(CN1CCOCC1)N1CC[C@@H]2[C@@H](CO)Nc3ccc(-c4ccc(F)cc4)cc3[C@@H]21,/,/,0.3,/,/,/
OCC1OC(n2cnc3c(NC4CCCC4)ncnc32)C(O)C1O (centres undefined),i,182.0,-2.8,?,/,/
C[C@H](NC(=O)C[C@H]1CC[C@H](NC(=O)CN2CCOCC2)[C@H](CO)O1)c1ccccc1,/,/,-0.6,/,/,/
